Compound activity as filed in PubChem.
IEC-6 tox = counter-screen for KLF5 inhibitors: cytotoxicity in IEC-6 cells; IEC-6 cytotoxicity, luminescence viability; 0.78% of 290,000 active; inhibition, % at 5 µM; in the data active = inhibition above about 22%
BaF3 tox = reduces parental Ba/F3 cell viability, JAK2V617F counter-screen; inhibition, % at 5.6 µM; AID 1486; CellTiter-Glo ATP luminescence; 1.1% of 220,000 active;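 active = inhibition above a per-campaign cutoff, the mean inhibition of all tested compounds plus 3 SD, cut at about 27% in these data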
APP 5UTR inh = APP translation inhibition; SH-SY5Y APP 5'UTR-luciferase reporter, luminescence; inhibition, % at 2 µM; 0.82% of 190,000 active; AID 1285;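 active = inhibition above a set limit, derived from the sample mean plus 3 SD, cut at about 45% in these data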
MT stabilizer = microtubule stabilization, imaging screen; 0.83% of 200,000 active; AID 2205; % tubulin-high responders, % at 10 µM; HeLa tubulin immunostaining HCS, 24 h; share of cells brighter than vehicle mean+2SD;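 active = plate Z-score above 3 for both tubulin-high and condensed-nucleus cell shares, with cell loss under 80%, at 10 µM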;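 also: anti alpha tubulin signal scored within the nucleus-defined area of each cell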
b-catenin transl = beta-catenin nuclear translocation modulation. HeLa beta-catenin nuclear translocation, immunofluorescence imaging. nuclear translocation activity, % at 5 µM. 0.3% of 190,000 active. AID 1665;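 active = nuclear translocation activity above 50% at 5 µM, with a well cell count of 50 or more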;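 also: per-cell ratio of nuclear to cytoplasmic median beta-catenin stain intensity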
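assay system = human HeLa cells, endogenous beta-catenin | times = compound treatment 24 h, 37°C, 5% CO2 | detection = Anti-beta-catenin immunofluorescence on PFA-fixed, Triton-permeabilized cells, DAPI nuclei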
Ba/F3 V617F tox = reduce viability of Ba/F3 cells dependent on JAK2V617F; 1.1% of 220,000 active; Ba/F3 EpoR-JAK2V617F viability, ATP luminescence; inhibition, % at 5.6 µM;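 active = inhibition above the campaign mean plus 3 SD over all tested compounds, cut at about 24% in these data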;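 also: cytokine-independent growth of Ba/F3 cells driven by EpoR plus mutant JAK2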
Numbers stand for hits; n = inactive; x = no result shown. Compounds with a hit are over-represented: about 2.2% of the library has one in this group of screens.

SMILES	IEC-6 tox	BaF3 tox	APP 5UTR inh	MT stabilizer	b-catenin transl	Ba/F3 V617F tox
CCOc1ccc(C(=O)N(Cc2ccccc2)c2cccc(C)c2)cc1OC	n	x	x	x	x	x
CCCCN(C(=O)c1cc2ccccc2o1)c1c(N)n(CC(C)C)c(=O)[nH]c1=O	n	n	54	n	x	n
Cc1cccc(NC(=S)NC(NC(=O)c2ccco2)C(Cl)(Cl)Cl)c1 (centres undefined)	n	n	58	n	n	n
CN(c1ccccc1)c1ccc(/C=C/[N+](=O)[O-])cc1	n	n	53.7	n	n	n
C=CCN(C(=O)CN1CCOCC1)c1nc(C)c(-c2ccccc2)s1	n	26.7	n	n	n	n
Cc1nc(NC(=O)c2ccc(Cl)cc2)sc1-c1csc(Nc2cccc(F)c2)n1	n	n	n	40	n	n
CN(CCCNC(=O)Cn1c(=O)c2cccn2c2ccccc21)Cc1ccccc1	n	x	x	x	x	x
Cc1nc(N2CCN(c3ccccn3)CC2)c2c(C)c(C(=O)N3CCN(c4cccc(Cl)c4)CC3)sc2n1	n	x	x	x	x	x
O=C(NCCCN1CCOCC1)C(=O)N/N=C/c1c2ccccc2cc2ccccc12	n	n	n	22	n	n
CN1/C(=C\C(=O)COC(=O)c2ccccc2O)C(C)(C)c2ccccc21	n	n	x	x	n	n
O=C(COc1ccccc1-c1ccccc1)N/N=C/c1cccc2ccccc12	n	n	95	n	112	n
Cc1ccc(N=Nc2ccc(O)c3ncccc23)cc1C	n	n	n	n	n	n
CCOc1cc(N2CCOCC2)c(OCC)cc1NC(=O)CCS(=O)(=O)c1ccc(Cl)cc1	n	n	n	n	n	n
CN1CCc2c(sc3c2C(=O)NC(c2ccco2)N3)C1 (centres undefined)	n	30	n	n	n	n
O=C(Oc1ccccc1C(=O)Nc1ccccc1)c1ccccc1Br	n	n	58	n	n	n
O=C(O)C(=O)/C(=C\c1ccccc1)c1ccc2ccccc2n1	n	n	n	n	x	n
CC(=O)C1=C(O)C(=O)N(c2ccc(Br)cc2)C1c1ccccc1[N+](=O)[O-] (centres undefined)	n	x	x	x	x	x
COc1ccc(C(C)=O)cc1CSc1nc2ccccc2c(=O)n1-c1ccccc1	n	n	n	n	n	n
CCn1cc(C(=O)O)c(=O)c2cc(OC)ccc21	n	n	n	n	n	n
CC1CCC(C(C)C)C(OC(=O)Cn2c(-c3ccc(F)cc3)[n+](C)c3ccccc32)C1 (centres undefined)	n	82	n	n	x	98
O=C1/C(=C/c2cccc([N+](=O)[O-])c2)CCc2ccccc21	n	n	n	n	n	n
COc1ccc(CNC(=O)C2CCCN(S(=O)(=O)c3ccc(-n4cnnn4)cc3)C2)cc1 (centres undefined)	n	x	x	x	x	x
COc1ccccc1/C=N/NC(=O)c1ccc(NC(=O)c2cccc([N+](=O)[O-])c2)cc1	n	n	n	n	n	n
CC(=O)/C=C1\N(C)c2ccc(C)cc2C1(C)C	n	38.9	n	n	n	41.6
Cc1ccc(C(=O)NC(=S)N2CCN(C)CC2)cc1	n	n	52	n	n	n
SMILES	IEC-6 tox	BaF3 tox	APP 5UTR inh	MT stabilizer	b-catenin transl	Ba/F3 V617F tox
CC(C)CCOC(=O)C[N+](C)(C)CCOC1CC2CCC1(C)C2(C)C (centres undefined)	n	76	n	n	n	90
COc1ccc(NC(=O)NNC(=O)C(C)Oc2ccc3ccccc3c2)cc1 (centres undefined)	n	x	x	x	x	x
CCCCCOc1ccc(CN2CCOCC2)cc1Cl	n	n	n	n	n	n
Cc1cccc(OCc2n(CC(=O)OC3CC(C)CCC3C(C)C)c3ccccc3[n+]2C)c1 (centres undefined)	n	88	n	n	n	101
O=C1NCCN/C1=C\C(=O)c1ccccc1	n	n	74	n	x	n
Cc1ccc(CC(=O)Nc2ccncc2)cc1	n	42	n	n	n	36
Oc1ccccc1N=Nc1nc(-c2ccccc2)c(-c2ccccc2)[nH]1	n	97	88	n	n	98
CC(C)NC(=O)CN1CCN(C(=O)c2ccc3oc(CCCc4ccccc4)nc3c2)CC1	n	x	x	x	x	x
COc1ccc(C(=O)NCCNc2nc3ccc(C)cc3cc2C#N)cc1OC	n	x	x	x	x	x
O=C1CSC(c2cn(-c3ccccc3)nc2-c2cc3ccccc3oc2=O)N1Cc1ccccc1 (centres undefined)	n	n	n	31	x	n
COc1cc(/C=C/C(=O)c2ccc(O)cc2)ccc1OCC#N	n	n	n	11	n	n
CCCc1n(CC)c2ccccc2[n+]1CC(O)COC1CCCCC1 (centres undefined)	n	50	n	n	n	33
O=C(CC(c1ccccc1)c1ccccc1)Nc1ccc(Cl)cn1	n	n	n	53	n	n
Cc1ccc(N=Nc2c(N)[nH]n3c(=O)c4c(nc23)CCCC4)cc1	n	n	n	24	n	n
O=C1NC(=O)C(CC(=O)N(Cc2cccs2)C2(C(=O)NC3CCCCC3)CCCCC2)N1 (centres undefined)	n	88	n	n	n	n
CCN(C(=O)CN1C(=O)COc2ccc(S(=O)(=O)N3CCCCCC3)cc21)c1cccc(C)c1	n	x	x	x	x	x
Clc1ccc(COc2cccc(CNCc3ccncc3)c2)cc1	n	38	n	n	n	n
Cc1cc(OC(F)F)ccc1NC(=O)Nc1ccc2c(c1)OCO2	n	x	x	x	x	x
COC(=O)CCCCCCCCCC[N+]1(C)CCCCC1	n	n	n	n	n	n
OCCN(CCO)CC(O)COc1ccc(Br)cc1 (centres undefined)	n	n	x	x	n	n
Cc1nc(/C=C/c2ccccc2)[nH]c(=O)c1-c1ccccc1	n	n	n	9.2	n	n
COc1cc(/C=N\NC(=O)c2cccnc2)ccc1OC(=O)c1ccccc1Cl	n	x	x	x	x	x
O=C1/C(=C\c2ccccc2)CCc2c1[nH]c1ccccc21	n	n	n	21	n	n
O=C1C=CC(=O)C(C2=C3C(=O)N(CCc4ccccc4)CC(=O)N3CCC2)=C1	n	n	65	n	x	n
CCc1nc2c(c(=O)c3ccccc3n2C)c(=O)n1CCc1ccc(OC)cc1	26	n	n	n	n	n
SMILES	IEC-6 tox	BaF3 tox	APP 5UTR inh	MT stabilizer	b-catenin transl	Ba/F3 V617F tox
COc1ccc2c(c1)c(=O)c(C(=O)c1ccccc1)cn2Cc1ccc(C)cc1	n	n	n	21.6	n	n
O=c1cc(CN2CCOCC2)c2cc(Cl)ccc2o1	n	x	x	x	x	x
Cc1ccc(C(c2nnnn2C2CCCC2)N2CCc3ccccc32)cc1 (centres undefined)	n	40	n	n	n	n
O=C(O)c1cccc(NC(=O)c2ccc3c(c2)C(=O)N(C2CCCCC2)C3=O)c1	n	x	x	x	x	x
CC1(C)OC(=O)C(=NNc2ccc(O)cc2)C(=O)O1	n	53	n	n	n	36
COc1ccc(C2CC(c3cccs3)=NN2C(=O)CSc2nc3c(cnn3-c3ccccc3)c(=O)[nH]2)cc1 (centres undefined)	n	n	n	n	n	n
COc1ccc2c(c1)c(C(=O)N/N=C/c1ccc(Br)cc1)c(C)n2C	n	n	x	x	n	n
CCOc1ccc(C(=O)NCC(=O)N2CCC3(CC2)NCCc2[nH]cnc23)cc1	n	x	x	x	x	x
